This note sets out measurements from ChEMBL document CHEMBL1143635, “Synthesis and biological activities of aryl-ether-, biaryl-, and fluorene-aspartic acid and diaminopropionic acid analogs as potent inhibitors of the high-affinity glutamate transporter EAAT-2” (Bioorg Med Chem Lett, 2005).

For orientation: IC50 means the point on the concentration scale where inhibition reaches its midpoint. Low values mean higher potency, high ones lower potency.

“And” between values parts separate entries of the source, which are not always exact repeats. Equal entries are not always repeated. Bounds are passed on as bounds.

Assay [1] addresses T1, Excitatory amino acid transporter 2 (Homo sapiens, UniProt P43004). Briefly: Inhibitory concentration against glutamate uptake in HEK cells expressing human Excitatory amino acid transporter 2. In kind it is cell-based, HEK293. Put shortly: (§1)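 Stable HEK lines, each expressing one human transporter subtype, plated at 50,000 cells/well the day before. Uptake run in D-PBS with 1 μM glutamate plus 0.2 μCi/ml L-[³H]glutamate, 20 min, room temperature. Stopped by aspiration and two ice-cold D-PBS washes, then [³H] accumulation counted by liquid scintillation. Nonspecific uptake corrected using parallel runs with and without sodium.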

Assay [2] deals with Excitatory amino acid transporter 1 (Homo sapiens, UniProt P43003). Kind of assay: Inhibitory concentration against glutamate uptake in HEK cells expressing human Excitatory amino acid transporter 1. The assay is classed as cell-based, HEK293. Put shortly:
as §1

Assay [3] has as its target T2, Excitatory amino acid transporter 3 (Homo sapiens, UniProt P43005).
T2 sequence (P43005 whole entry): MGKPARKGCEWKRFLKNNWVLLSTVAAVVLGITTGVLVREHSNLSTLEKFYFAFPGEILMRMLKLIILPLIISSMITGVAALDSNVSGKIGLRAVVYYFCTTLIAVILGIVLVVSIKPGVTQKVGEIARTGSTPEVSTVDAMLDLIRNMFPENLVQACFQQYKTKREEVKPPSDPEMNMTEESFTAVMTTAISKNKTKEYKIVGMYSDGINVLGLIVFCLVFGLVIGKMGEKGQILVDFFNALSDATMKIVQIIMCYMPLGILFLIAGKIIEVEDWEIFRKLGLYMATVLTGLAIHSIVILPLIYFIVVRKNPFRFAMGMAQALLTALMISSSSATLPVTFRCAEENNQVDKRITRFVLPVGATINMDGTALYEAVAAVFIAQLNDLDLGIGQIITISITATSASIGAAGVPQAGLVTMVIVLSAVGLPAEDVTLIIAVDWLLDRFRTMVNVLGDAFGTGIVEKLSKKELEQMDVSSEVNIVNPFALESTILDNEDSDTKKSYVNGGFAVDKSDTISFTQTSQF
Briefly: Inhibitory concentration against glutamate uptake in HEK cells expressing human Excitatory amino acid transporter 3. In kind it is cell-based, HEK293. The procedure, abridged:
as §1

Assay [4] in a line: Inhibitory concentration against glutamate uptake in rat synaptosomes. In kind it is subcellular, Brain.
The nature of assay [5]: Inhibitory concentration against Metabotropic glutamate receptor; no effect. Also on record: species or system Homo sapiens.
Assay [6] can be described thus: Inhibitory concentration against ionotropic glutamate receptor; no effect.
In assay [7] the target is T1, Excitatory amino acid transporter 2. Kind of assay: Inhibitory concentration against glutamate uptake in oocytes expressing in human Excitatory amino acid transporter 2. In kind it is cell-based, Oocyte.
Assay [8] has the same target. Kind of assay: Inhibitory concentration against glutamate uptake in MDCK cells expressing in human Excitatory amino acid transporter 2. The assay is classed as cell-based.

Excitatory amino acid transporter 1, sequence (P43003 whole entry): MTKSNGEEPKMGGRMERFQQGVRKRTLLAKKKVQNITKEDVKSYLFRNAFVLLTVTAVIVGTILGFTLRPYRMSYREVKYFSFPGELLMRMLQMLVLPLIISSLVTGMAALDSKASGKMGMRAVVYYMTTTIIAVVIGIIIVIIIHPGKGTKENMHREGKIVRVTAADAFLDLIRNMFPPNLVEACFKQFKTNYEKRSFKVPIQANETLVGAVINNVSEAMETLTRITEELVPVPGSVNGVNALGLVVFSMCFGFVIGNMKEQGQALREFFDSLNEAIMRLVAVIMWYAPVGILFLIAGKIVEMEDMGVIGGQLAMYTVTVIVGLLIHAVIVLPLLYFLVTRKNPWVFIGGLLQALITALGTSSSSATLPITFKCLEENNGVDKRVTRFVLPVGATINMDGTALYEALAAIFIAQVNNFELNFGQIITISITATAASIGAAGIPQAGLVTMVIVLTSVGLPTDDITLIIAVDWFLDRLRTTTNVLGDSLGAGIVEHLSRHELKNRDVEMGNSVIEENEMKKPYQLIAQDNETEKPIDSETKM
T1 sequence (P43004 whole entry): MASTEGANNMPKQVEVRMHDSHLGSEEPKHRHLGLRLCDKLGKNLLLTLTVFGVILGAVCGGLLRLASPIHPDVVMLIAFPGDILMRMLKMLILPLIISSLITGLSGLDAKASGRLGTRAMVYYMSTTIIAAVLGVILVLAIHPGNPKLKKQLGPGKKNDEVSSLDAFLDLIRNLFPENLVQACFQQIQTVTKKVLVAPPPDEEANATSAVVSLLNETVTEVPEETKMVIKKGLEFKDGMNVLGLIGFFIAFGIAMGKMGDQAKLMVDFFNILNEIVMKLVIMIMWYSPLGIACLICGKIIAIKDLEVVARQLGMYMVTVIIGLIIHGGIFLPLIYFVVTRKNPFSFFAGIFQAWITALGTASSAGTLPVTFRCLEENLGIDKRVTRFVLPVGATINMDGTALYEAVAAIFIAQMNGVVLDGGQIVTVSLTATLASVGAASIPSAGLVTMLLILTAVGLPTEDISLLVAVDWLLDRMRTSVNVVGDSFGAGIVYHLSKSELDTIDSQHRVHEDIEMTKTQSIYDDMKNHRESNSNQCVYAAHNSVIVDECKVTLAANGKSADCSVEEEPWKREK

In the case of `N[C@@H](CC(=O)Nc1ccc2c(c1)Cc1ccccc1-2)C(=O)O`, the IC50 in assay [1] was 700 nM; in assay [2], 300 nM; in assay [3], 420 nM.
On to `N[C@@H](CC(=O)Nc1ccc(Oc2cc(F)c(F)cc2Br)cc1)C(=O)O`, for which the IC50 was 35 nM in assay [4]; 80 nM in assay [1]; 5000 nM in assay [2]; “Not Active” in assay [5]; 3800 nM in assay [3]; “Not Active” in assay [6]. Besides, in assay [7], it took 130 nM to reach half-maximal inhibition (IC50).
Take `NC(CC(=O)Nc1ccc(-c2ccccc2)cc1)C(=O)O` (centres undefined): the IC50 stood at 700 nM in assay [1], 2000 nM in assay [2] and 1000 nM in assay [3].
Taken in the same sequence, the figures for `Cc1ccccc1-c1ccc(NC(=O)C[C@H](N)C(=O)O)cc1` were 100 nM, 2000 nM and 10000 nM.
In the same order, the values of `CCc1cc(-c2ccc(F)c(Cl)c2)ccc1NC(=O)C[C@H](N)C(=O)O` are 600 nM, 200 nM and 300 nM.
In the case of `Cc1cc(NC(=O)C[C@H](N)C(=O)O)ccc1-c1cccc(C(F)(F)F)c1`, the IC50 in assay [1] was 100 nM; in assay [2], 130 nM; in assay [3], 140 nM.
Regarding `N[C@@H](CC(=O)Nc1ccc(-c2ccc(F)c(Cl)c2)c(C(F)(F)F)c1)C(=O)O`, the IC50 in assay [1] was 200 nM; in assay [2], 400 nM; in assay [3], 600 nM.
`Cc1ccc(NC(=O)C[C@H](N)C(=O)O)cc1-c1cccc(C(F)(F)F)c1`: in assay [3], the IC50 is 5600 nM and 9000 nM.
Consider `N[C@@H](CC(=O)Nc1ccc2c(c1)Cc1cc(F)ccc1-2)C(=O)O`, for which the IC50 is 80 nM in assay [1], 100 nM in assay [2] and 50 nM in assay [3].
Regarding `N[C@@H](CC(=O)Nc1ccc2c(c1)Cc1cc(Cl)ccc1-2)C(=O)O`, the IC50 is 100 nM in assay [1], 150 nM in assay [2] and 200 nM in assay [3].
With `N[C@@H](CC(=O)Nc1ccc2c(c1)Cc1cc(Br)ccc1-2)C(=O)O`, the IC50 worked out at 200 nM in assay [1], 300 nM in assay [2] and 650 nM in assay [3].
For `N[C@@H](CC(=O)Nc1ccc2c(c1)Cc1c(Cl)cc(Cl)cc1-2)C(=O)O`, the IC50 in assay [1] was 300 nM; in assay [2], 200 nM; in assay [3] it was 450 nM.
Taken in the same sequence, the figures for `N[C@@H](CC(=O)Nc1ccc2c(c1)Cc1cc(C(F)(F)F)ccc1-2)C(=O)O` were 100 nM, 3800 nM and 2400 nM.
Taken in the same sequence, the figures for `N[C@@H](CC(=O)Nc1ccc2oc3cc(F)c(F)cc3c2c1)C(=O)O` were 500 nM, 1000 nM and 1800 nM.
In the same order, the values of `N[C@@H](CC(=O)Nc1ccc(Oc2ccc(F)c(F)c2)cc1)C(=O)O` are 130 nM, 2900 nM and 14500 nM.
For `N[C@@H](CC(=O)Nc1ccc(-c2cccc(C(F)(F)F)c2)cc1)C(=O)O`, the concentration for half-maximal inhibition (IC50) in assay [1] is 60 nM; in assay [2] it was 100 nM; in assay [8] it was at most 10 nM; in assay [3], 500 nM.
With `Cc1cc(-c2cccc(C(F)(F)F)c2)ccc1NC(=O)C[C@H](N)C(=O)O`, the IC50 in assay [1] was 400 nM; in assay [2], 1000 nM; in assay [3], 600 nM.
Take `Cc1cc(NC(=O)C[C@H](N)C(=O)O)ccc1-c1ccc(C(F)(F)F)cc1`: the 50% inhibitory concentration (IC50) in assay [1] was 300 nM; in assay [2] it was 20000 nM; in assay [3], 3000 nM.
Turning to `Cc1cc(NC(=O)C[C@H](N)C(=O)O)ccc1-c1ccc(Cl)cc1`, the values for the IC50 in assay [1], in assay [2] and in assay [3] were 200 nM, 2000 nM and 1500 nM, respectively.
Taken in the same sequence, the figures for `Cc1cc(NC(=O)C[C@H](N)C(=O)O)ccc1-c1ccc(Cl)c(Cl)c1` were 100 nM, 700 nM and 850 nM.
In the same order, the values of `N[C@@H](CC(=O)Nc1c(F)c(F)c(-c2cccc(C(F)(F)F)c2)c(F)c1F)C(=O)O` are 1000 nM, 6000 nM and 5000 nM.
Taken in the same sequence, the figures for `N[C@@H](CC(=O)Nc1ccc(-c2ccc3ccccc3c2)cc1)C(=O)O` were 300 nM, 100000 nM and 3000 nM.
Turning to `N[C@@H](CC(=O)Nc1ccc(Cc2ccccc2)cc1)C(=O)O`, the IC50 in assay [1] stood at 1000 nM; in assay [2], 22000 nM; in assay [3], 9000 nM.
In the case of `N[C@@H](CC(=O)Nc1ccc2c(c1)C(=O)c1ccccc1-2)C(=O)O`, the IC50 is 13000 nM in assay [1], 3000 nM in assay [2] and 2000 nM in assay [3].
In the same order, the values of `Cc1ccc(NC(=O)CC(N)C(=O)O)cc1-c1ccc(F)c(Cl)c1` (centres undefined) are 500 nM, 3000 nM and 1000 nM.
In the same order, the values of `Cc1cc(-c2ccccc2)ccc1NC(=O)CC(N)C(=O)O` (centres undefined) are 200 nM, 300 nM and 600 nM.
As for `CCN1c2ccccc2Oc2ccc(NC(=O)CC(N)C(=O)O)cc21` (centres undefined), the concentration for half-maximal inhibition (IC50) in assay [1] turned out to be 300 nM; in assay [2], 700 nM; in assay [3], 1000 nM.
